Columns and labels:
Cannabinoid receptor 1 [1] = molecular target: T1, Cannabinoid receptor 1 (Homo sapiens, UniProt P21554); experiment: Displacement of [3H]CP55940 from recombinant human CB1R expressed in CHO cell membranes incubated for 90 mins; design: species or system Membrane
Cannabinoid receptor 2 [2] = molecular target: T2, Cannabinoid receptor 2 (Homo sapiens, UniProt P34972); experiment: Displacement of [3H]CP55940 from recombinant human CB2R expressed in CHO cell membranes incubated for 90 mins; design: species or system Membrane
T2 sequence (P34972 whole entry): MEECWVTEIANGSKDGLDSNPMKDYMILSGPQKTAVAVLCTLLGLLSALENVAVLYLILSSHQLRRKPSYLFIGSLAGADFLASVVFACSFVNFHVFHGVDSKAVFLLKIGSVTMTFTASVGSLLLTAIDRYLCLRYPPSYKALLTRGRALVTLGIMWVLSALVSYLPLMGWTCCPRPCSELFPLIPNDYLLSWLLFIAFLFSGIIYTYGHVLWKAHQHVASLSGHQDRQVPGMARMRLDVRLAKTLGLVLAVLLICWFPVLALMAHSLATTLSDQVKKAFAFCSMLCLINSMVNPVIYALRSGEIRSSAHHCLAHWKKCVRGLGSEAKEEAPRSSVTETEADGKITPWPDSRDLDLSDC

[3] = molecular target: T3, Fatty-acid amide hydrolase 1 (Homo sapiens, UniProt O00519); experiment: Inhibition of FAAH in human U937 cells using [ethanolamine-1-3H]AEA as substrate preincubated for 15 mins followed by substrate addition and measured after 15 mins by liquid scintillation spectroscopy; format: cell-based, U-937
T3 sequence (O00519 whole entry): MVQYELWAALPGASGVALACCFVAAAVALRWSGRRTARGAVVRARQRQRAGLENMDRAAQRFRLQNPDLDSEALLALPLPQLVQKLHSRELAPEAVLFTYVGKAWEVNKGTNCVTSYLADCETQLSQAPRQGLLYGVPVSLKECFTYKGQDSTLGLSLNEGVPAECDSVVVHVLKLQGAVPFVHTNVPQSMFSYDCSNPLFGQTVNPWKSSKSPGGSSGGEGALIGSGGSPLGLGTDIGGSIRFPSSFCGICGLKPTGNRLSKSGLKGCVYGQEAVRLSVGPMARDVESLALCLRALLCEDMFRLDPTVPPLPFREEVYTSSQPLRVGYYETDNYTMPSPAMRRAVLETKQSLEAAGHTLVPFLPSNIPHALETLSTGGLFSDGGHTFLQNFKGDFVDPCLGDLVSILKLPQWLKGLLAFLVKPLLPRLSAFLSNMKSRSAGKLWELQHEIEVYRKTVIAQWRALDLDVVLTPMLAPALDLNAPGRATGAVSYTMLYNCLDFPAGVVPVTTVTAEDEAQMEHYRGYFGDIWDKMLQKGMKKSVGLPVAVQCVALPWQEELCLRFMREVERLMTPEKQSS
Outline: (§1)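 Intact U937 cells, 10^6 per condition, pre-incubated with compound 15 min at 37 °C with shaking (screen at 10 μM; full curves for hits). Substrate: 1 μM AEA with 1 nM [3H]AEA (FAAH) or 10 μM 2-OG with 5 nM [3H]2-OG (MAGL), 15 min at 37 °C. Stopped with CHCl3:MeOH 1:1, aqueous tritium counted; mean ± SD, ≥3 experiments in triplicate.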

Monoglyceride lipase = molecular target: T4, Monoglyceride lipase (Homo sapiens, UniProt Q99685); experiment: Inhibition of MAGL in human U937 cells using [glycerol-1,2,3-3H]2-OG as substrate preincubated for 15 mins followed by substrate addition and measured after 15 mins by liquid scintillation spectroscopy; format: cell-based, U-937; outline: as §1
T4 sequence (Q99685 whole entry): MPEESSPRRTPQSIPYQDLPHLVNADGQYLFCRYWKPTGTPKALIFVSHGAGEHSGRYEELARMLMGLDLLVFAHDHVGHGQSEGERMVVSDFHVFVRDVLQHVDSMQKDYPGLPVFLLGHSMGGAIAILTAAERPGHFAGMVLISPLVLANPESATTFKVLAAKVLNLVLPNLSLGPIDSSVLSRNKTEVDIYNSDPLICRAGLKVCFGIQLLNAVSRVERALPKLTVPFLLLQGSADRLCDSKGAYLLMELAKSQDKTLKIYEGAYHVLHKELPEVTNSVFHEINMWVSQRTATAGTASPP

[4] = molecular target: T5, Monoacylglycerol lipase ABHD6 (Homo sapiens, UniProt Q9BV23); experiment: Inhibition of human ABHD6 expressed in HEK293 cells using 2-OG as substrate preincubated for 30 mins followed by substrate addition and measured after 5 mins by liquid scintillation spectroscopy; format: cell-based
T5 sequence (Q9BV23 whole entry): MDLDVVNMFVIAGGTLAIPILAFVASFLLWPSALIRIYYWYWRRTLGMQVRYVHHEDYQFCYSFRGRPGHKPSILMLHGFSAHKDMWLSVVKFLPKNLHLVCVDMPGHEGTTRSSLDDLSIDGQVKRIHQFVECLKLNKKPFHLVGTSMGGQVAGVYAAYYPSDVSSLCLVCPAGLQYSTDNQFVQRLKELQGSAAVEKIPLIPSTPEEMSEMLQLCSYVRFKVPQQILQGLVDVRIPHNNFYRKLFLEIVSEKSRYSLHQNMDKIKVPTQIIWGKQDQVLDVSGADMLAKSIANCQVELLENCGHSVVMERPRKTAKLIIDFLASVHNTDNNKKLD
Outline: (§2)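 Homogenates (40 µg) from HEK293 stably expressing hABHD6 or hABHD12 pre-incubated with compound 30 min at 37 °C in […], 0.1% BSA, pH 7.6; then 10 μM 2-OG for 5 min at 37 °C. Aqueous phase tritium counted after CHCl3:MeOH stop; no-enzyme blanks and non-transfected HEK293 hydrolysis subtracted. Controls WWL70 10 μM, THL 20 μM.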

[5] = molecular target: T6, Lysophosphatidylserine lipase ABHD12 (Homo sapiens, UniProt Q8N2K0); experiment: Inhibition of human ABHD12 expressed in HEK293 cells using 2-OG as substrate preincubated for 30 mins followed by substrate addition and measured after 5 mins by liquid scintillation spectroscopy; format: cell-based; outline: as §2
T6 sequence (Q8N2K0 whole entry): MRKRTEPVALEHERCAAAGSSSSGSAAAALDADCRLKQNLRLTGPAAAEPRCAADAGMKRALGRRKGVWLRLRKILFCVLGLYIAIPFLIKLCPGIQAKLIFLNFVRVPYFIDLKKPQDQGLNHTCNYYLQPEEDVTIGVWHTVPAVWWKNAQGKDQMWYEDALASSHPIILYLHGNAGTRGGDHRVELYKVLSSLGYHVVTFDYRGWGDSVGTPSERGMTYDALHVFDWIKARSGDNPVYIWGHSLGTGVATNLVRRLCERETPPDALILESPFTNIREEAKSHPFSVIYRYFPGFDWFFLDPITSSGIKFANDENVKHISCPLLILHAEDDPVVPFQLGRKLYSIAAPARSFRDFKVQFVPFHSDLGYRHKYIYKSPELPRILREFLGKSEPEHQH

Cannabinoid receptor 1 [6] = molecular target: T1, Cannabinoid receptor 1; experiment: Partial agonist activity at human CB1R expressed in CHO cell membranes after 90 mins by [35S]GTPgammaS assay; format: functional, Membrane
Outline: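 Membranes from CHO cells stably expressing hCB1 (10 µg), in 50 mM Tris-HCl, 3 mM MgCl2, 0.2 mM EDTA, 100 mM NaCl, 0.5% fatty-acid-free BSA, pH 7.4, with 10 µM GDP and 0.1 nM [35S]GTPγS. Compounds added at several concentrations. Incubated 90 min at 30 °C, then rapid filtration and radioactivity counting. Non-specific binding measured with 10 µM GTPγS.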

Cannabinoid receptor 2 [7] = molecular target: T2, Cannabinoid receptor 2; experiment: Inverse agonist activity at human CB2R expressed in CHO cell membranes after 90 mins by [35S]GTPgammaS assay; format: functional, Membrane
Outline: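 In-house CHO membranes expressing hCB1 or hCB2 (10 µg) in 50 mM Tris-HCl, 3 mM MgCl2, 0.2 mM EDTA, 100 mM NaCl, 0.5% fatty-acid-free BSA, pH 7.4, with 10 μM GDP and 0.1 nM [35S]GTPγS. Incubated 90 min at 30 °C; antagonist pre-incubated 30 min. Nonspecific binding with 10 μM GTPγS; bound label by filtration and counting; ≥3 experiments in triplicate.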

T1 sequence (P21554 whole entry): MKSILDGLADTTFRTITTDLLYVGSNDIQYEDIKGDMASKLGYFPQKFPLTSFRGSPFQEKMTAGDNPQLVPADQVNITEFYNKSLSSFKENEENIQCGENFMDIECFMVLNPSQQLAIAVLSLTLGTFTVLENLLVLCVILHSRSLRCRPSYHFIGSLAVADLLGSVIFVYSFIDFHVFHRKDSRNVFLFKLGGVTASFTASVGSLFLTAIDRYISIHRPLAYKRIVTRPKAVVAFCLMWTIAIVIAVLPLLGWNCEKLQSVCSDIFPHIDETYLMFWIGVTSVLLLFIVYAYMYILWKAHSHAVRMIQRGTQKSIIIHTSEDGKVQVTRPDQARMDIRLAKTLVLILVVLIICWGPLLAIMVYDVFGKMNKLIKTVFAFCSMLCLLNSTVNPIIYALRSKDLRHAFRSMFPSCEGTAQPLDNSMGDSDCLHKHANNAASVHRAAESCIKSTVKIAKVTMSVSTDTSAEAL

## Cc1c(-c2ccc(F)cc2)cc(C(=O)NC2CCCCCC2)c(=O)n1Cc1ccc(F)cc1
Cannabinoid receptor 1 [1]
  Ki: 49.3 nM
Cannabinoid receptor 2 [2]
  Ki: 28.9 nM
[3]
  IC50: 530 nM
Monoglyceride lipase
  IC50: > 10000 nM
[4]
  IC50: > 10000 nM
[5]
  IC50: 600 nM
Cannabinoid receptor 1 [6]
  EC50: 120 nM
Cannabinoid receptor 2 [7]
  EC50: 6.45 nM
